In the library only some 1.8% were active in any assay of this set; here they are far more common.
MBD2 inh – MBD2-methylated oligo binding inhibition | TR-FRET, MBD2 binding to methylated oligonucleotide | inhibition, % at 4.4 µM | 370,000 tested, 0.31% active; in the data active = inhibition above about 13%
Casp6 inh – caspase-6 (human) enzyme inhibition; inhibition, % at 12.5 µM; P55212; 350,000 tested, 0.53% active; AID 686996; purified caspase-6, Z-VEID-R110 cleavage fluorescence;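 active = mean inhibition across replicates at least about 35%, with every replicate also reaching that limit, limit read from the data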;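 also: 0% = median of neutral control wells and 100% = no fluorescence left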
LEDGF integ inh – blocks HIV-1 LEDGF/p75-dependent DNA integration; TR-FRET IN-LEDGF/p75 DNA integration, Eu/Cy5; inhibition, % at 3.7 µM; 370,000 tested, 0.64% active;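 active = inhibition above the screen-wide mean plus 3 SD, cut at about 13% in these data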;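 also: signal is the Cy5 over europium emission ratio at 671 and 618 nm; 0% = plate median of compound wells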
UHRF1 MBD2 ctr – UHRF1 methyl-DNA binding inhibition; 370,000 tested, 0.75% active; Q96T88; inhibition, % at 4.4 µM; AID 687016; UHRF1 binding to methylated oligo, TR-FRET; in the data active = inhibition above about 21%;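 also: UHRF1 SRA domain binding a hemimethylated CpG hairpin DNA probe; 0% = median of test compound wells and 100% = reference inhibitor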
NSD2 HMT inh – inhibitors of human histone methyltransferase NSD2 | O96028 | NSD2 peptide methylation, AlphaScreen, 120 min | inhibition, % at 12.5 µM | 310,000 tested, 0.54% active; in the data active = inhibition above about 50%
TDP2 inh – TDP2 (human) inhibition, absorbance primary screen. O95551. AID 720702. recombinant TDP2, T5PNP hydrolysis, p-nitrophenol absorbance 415 nm. inhibition, % at 12.8 µM. 370,000 tested, 0.34% active;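 active = inhibition above the mean of all tested compounds plus 3 SD, set per campaign, cut at about 25% in these data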;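 also: 0% = DMSO with enzyme and 100% = buffer with substrate but no TDP2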
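Material: recombinant human TDP2; quantity: TDP2 enzyme at 120 nM final; medium: Tris-HCl pH 7.5 with MgCl2; compound: single concentration, 12.8 µM nominal, with 1% DMSO; incubation: 2 h enzyme incubation at 37 °C; signal: epi absorbance; measure: percent inhibition; benchmarks: high control without enzyme, low control DMSO plus TDP2; repeats: singlicate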
* marks the source's active call; other numbers are inactive results; . = not tested or not shown.

SMILES	MBD2 inh	Casp6 inh	LEDGF integ inh	UHRF1 MBD2 ctr	NSD2 HMT inh	TDP2 inh
CCOc1cc(CNc2ccc3cn[nH]c3c2)ccc1OC	-1	.	1	5	.	30*
O=C(c1ccccc1Br)N1CCN(c2ncccn2)CC1	2	1	3	3	3	-3
C[C@H]1CN([C@@H](C)CO)C(=O)c2cccc(NC(=O)Nc3cccc4ccccc34)c2O[C@@H]1CN(C)C(=O)Nc1ccc2c(c1)OCO2	.	1	.	.	.	.
CCCCCC(=O)N1CC2(C)CN(C(=O)CCCCC)CC(C)(C1)C2=O	15*	.	6	23*	-2	7
CCCn1c(N)c(N2CCCCC2)c(=O)n(CC(=O)Nc2ccccc2C)c1=O	-5	.	-1	-1	8	1
COc1ccc(/C=N\NC(=O)c2cc(O)c(O)c(O)c2)cc1COc1ccc(C(=O)OCC(C)C)cc1	1	44*	12	7	9	-17
O=C(Nc1nc(-c2ccc(Cl)s2)cs1)c1ccccc1	0	.	2	-2	-1	1
CC(C)(C)NC(=O)C(=O)NN=C1CCCCCCCCCCC1	-5	60*	7	-2	-3	-9
COCC(=O)N1C[C@@H](C)[C@H](OC)CN(C)C(=O)c2ccc(NC(=O)c3cc(C)on3)cc2OC[C@H]1C	.	-2	.	.	.	.
CC(C)C(=O)N1CCN(c2ccccc2NC(=O)c2cccc3ccccc23)CC1	-2	60*	2	-2	-1	7
Cc1ccc(C)c(SCC(=O)OCC(=O)c2ccco2)c1	4	54*	4	12	2	3
O=C(c1ccc(F)cc1)N1CC(=O)N2[C@H](CO)[C@H](c3ccc(-c4ccccc4)cc3)[C@H]2C1	.	-2	.	.	.	.
CN(C)/C=C1/C=C(C=O)OC1=O	1	45*	2	1	-1	2
CC1CCC/C(=C\Nc2ccc(O)cc2)C1=O (stereo not drawn)	-5	.	3	-7	8	8
Cn1c(SCC(=O)Nc2nncs2)nnc1C1CC1	4	36*	5	9	7	10
CO[C@@H]1CN(C)C(=O)c2cc(NC(=O)c3nc4ccccc4s3)ccc2OC[C@@H](C)N(Cc2cccnc2)C[C@@H]1C	.	-2	.	.	.	.
CC(CCc1ccccc1)NC(=O)CN1CCN(Cc2ccccc2)C1=O (stereo not drawn)	0	.	-2	2	-2	-4
O=c1[nH]c2ccc(F)cc2[nH]c1=O	0	42*	0	-3	0	19
O=C(N/N=C\c1ccc([N+](=O)[O-])o1)c1cncc(Br)c1	3	39*	11	2	0	4
O=S(=O)(N[C@H]1CC[C@H](CCn2cc(C3(O)CCCC3)nn2)O[C@@H]1CO)c1ccc(Cl)cc1	.	2	.	.	.	.
CO[C@@H]1CN(C)C(=O)c2ccc(NC(=O)C3CC3)cc2OC[C@@H](C)N(C(=O)CN(C)C)C[C@@H]1C	.	-4	.	.	.	.
Cc1ccc(S(=O)(=O)N2CCN(C(=O)c3cccc(-n4cccc4)c3)CC2)cc1	1	6	4	8	5	0
COc1ccc(NC(=O)Nc2ccc3c(c2)C(=O)N([C@@H](C)CO)C[C@@H](C)[C@H](CN(C)Cc2ccc(-c4ccccc4)cc2)O3)cc1	.	0	.	.	.	.
C[C@@H](NC(=O)C[C@H]1C[C@@H]2c3cc(NC(=O)C4CCC4)ccc3O[C@@H]2[C@H](CO)O1)c1ccccc1	.	2	.	.	.	.
CC(C)NC(=O)N1[C@H](CO)[C@H]2c3ccccc3N(C(=O)Nc3ccccc3)C[C@H]21	.	4	.	.	.	.
SMILES	MBD2 inh	Casp6 inh	LEDGF integ inh	UHRF1 MBD2 ctr	NSD2 HMT inh	TDP2 inh
CCOC(=O)c1ccc(-n2[nH]c(-c3ccccc3)cc2=O)cc1	1	.	6	13	.	35*
Cc1cccc(Nc2ccc([N+](=O)[O-])cc2C(=O)O)c1	5	4	8	23*	17	-20
O=C(CN1CCCCC1)Nc1scc2c1c(=O)oc1ccccc12	5	-4	0	21*	.	-5
COc1cc(/C=C2/C(=O)N(c3ccc(C(=O)O)cc3)N=C2C)cc(OC)c1O	-8	10	1	2	7	21
O=C1CN(S(=O)(=O)Cc2ccccc2)C[C@H]2[C@H](c3ccc(C#Cc4ccc(F)cc4)cc3)[C@@H](CO)N12	.	-4	.	.	.	.
CCOc1ccccc1NC(=O)CN(c1ccc(OC)cc1)S(=O)(=O)c1c(C)noc1C	0	.	-1	0	-1	-6
CC(=O)N1[C@H](C(=O)NCc2ccccc2Cl)[C@@H](CO)[C@@H]2Cn3c(ccc(-c4cncnc4)c3=O)[C@@H]21	.	5	.	.	.	.
CC1(C)CC(=O)C(C=Nc2cccnc2/N=C/C2=C(O)CC(C)(C)CC2=O)=C(O)C1	-4	41*	-1	-3	-7	11
O=C(N/N=C/c1ccc[nH]1)c1ccccc1O	1	60*	0	1	3	-9
COCCNC(=S)Nc1ccc(S(=O)(=O)Nc2ncccn2)cc1	5	1	-2	4	.	-4
COC(=O)c1ccc2nc(C3CCCCC3)c(Cc3ccc(C)cc3)n2c1	11	3	-3	23*	.	-3
CC(NS(=O)(=O)c1cn(C)c(=O)n(C)c1=O)c1ccccc1 (stereo not drawn)	9	1	1	24*	-6	6
CN(C)C(=O)c1cc2c(c(-c3cccc(-c4ccccc4F)c3)n1)[C@@H](CCO)N(S(C)(=O)=O)C2	-6	6	-2	92*	.	2
C[C@@H]1CCCCO[C@H](CN(C)Cc2ccccc2)[C@@H](C)CN([C@H](C)CO)C(=O)c2cc(NC(=O)C3CCCCC3)ccc2O1	.	1	.	.	.	.
N#C/C(=C\c1ccccc1[N+](=O)[O-])C(=O)NCc1ccccc1	11	-3	3	25*	2	0
N=C1/C(=C/c2ccco2)C(=O)N=C2SC(CC(=O)N3CCCC3)=NN12	4	51*	13	13	33	1
Cn1c(N)c(-c2nc3cccnc3n2C)sc1=S	4	-3	0	24*	-3	-5
O=C(C[C@@H]1CC[C@H]2[C@@H](COC[C@@H](O)CN2C(=O)c2ccncc2)O1)Nc1ccc(-c2ccccc2)cc1	.	0	.	.	.	.
COC(=O)c1ccc2nc(C3CCCCC3)c(Cc3ccc(OC)cc3C)n2c1	9	2	-1	21*	.	0
COCCNC(=S)Nc1ccc(S(=O)(=O)Nc2cnc3ccccc3n2)cc1	1	0	-2	37*	-3	-3
Cc1ccccc1NC(=O)CN1CCCC1	0	0	0	0	-3	3

Screens (PubChem BioAssay)
